Source: ChEMBL document CHEMBL1142076, “Expression of immunomodulatory genes in human monocytes induced by voriconazole in the presence of Aspergillus fumigatus” (2007)
The source made the active and inactive calls. The calls are words filed in the database; no cut-off is given here.

Key:
THP-1 [1] = experiment: Effect on IL1R1 gene expression in THP1 cells treated with Aspergillus fumigatus hyphae after 6 hrs by cDNA array hybridization; type: functional, Homo sapiens
Summary of the method: (§1)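 THP-1 cells primed with 10 ng/ml PMA for 6 h, rested 22 h, then exposed 6 h at 37°C to sonicated, nonviable AF 4215 hyphal fragments (E:T 10:1) with or without 0.1 μg/ml VRC. Total RNA (4 μg) reverse-transcribed to biotin-labelled cDNA and hybridised to a 96-gene inflammatory cytokine/receptor nylon array. Chemiluminescent read-out normalised to GAPDH; fold change against untreated cells; >2.5-fold counted significant; three independent arrays.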

THP-1 [2] = experiment: Effect on TNFA gene expression in THP1 cells treated with Aspergillus fumigatus hyphae after 6 hrs by cDNA array hybridization; type: functional, Homo sapiens; summary of the method: as §1
THP-1 [3] = experiment: Effect on TNFA gene expression in THP1 cells treated with Aspergillus fumigatus hyphae by RT-PCR; type: functional, Homo sapiens
Summary of the method: (§2)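 THP-1 cells PMA-primed and exposed to hyphal fragments (E:T 10:1) with or without 0.1 μg/ml VRC. One-step RT-PCR on 0.5 μg total RNA with M-MuLV: 48°C 30 min, then 30 cycles of 94°C 15 s, 53°C 30 s, 72°C 1 min. Products run on 1.5% agarose and quantified by densitometry after normalisation to an internal control; three independent experiments.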

THP-1 [4] = experiment: Effect on CCL2 gene expression in THP1 cells treated with Aspergillus fumigatus hyphae by RT-PCR; type: functional, Homo sapiens; summary of the method: as §2
THP-1 [5] = experiment: Effect on CCL4 gene expression in THP1 cells treated with Aspergillus fumigatus hyphae by RT-PCR; type: functional, Homo sapiens; summary of the method: as §2
THP-1 [6] = experiment: Increase in IL1-beta production in THP1 cells stimulated with Aspergillus fumigatus hyphae at 0.1 ug/ml after 6 hrs; type: functional, cell-based; settings: Homo sapiens
Summary of the method: (§3)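 PMA-primed THP-1 cells (1 × 10^6/ml) incubated 6 h at 37°C with hyphal fragments (E:T 10:1) with or without 0.1 μg/ml VRC. Supernatant IL-1β, TNF-α, IL-12, MCP-1 and MIP-1β measured by sandwich ELISA in duplicate at 450/540 nm. Five independent experiments, means ± SEM; ANOVA with Dunnett's test against untreated cells.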

THP-1 [7] = experiment: Increase in IL12 production in THP1 cells stimulated with Aspergillus fumigatus hyphae at 0.1 ug/ml after 6 hrs; type: functional, cell-based; settings: Homo sapiens; summary of the method: as §3
THP-1 [8] = experiment: Increase in TNFalpha production in THP1 cells stimulated with Aspergillus fumigatus hyphae at 0.1 ug/ml after 6 hrs; type: functional, cell-based; settings: Homo sapiens; summary of the method: as §3
THP-1 [9] = experiment: Decrease in MCP1 production in THP1 cells stimulated with Aspergillus fumigatus hyphae at 0.1 ug/ml after 6 hrs; type: functional, cell-based; settings: Homo sapiens; summary of the method: as §3
THP-1 [10] = experiment: Decrease in MIP1-beta production in THP1 cells stimulated with Aspergillus fumigatus hyphae at 0.1 ug/ml after 6 hrs; type: functional, cell-based; settings: Homo sapiens; summary of the method: as §3
Aspergillus fumigatus [11] = experiment: Antifungal activity against Aspergillus fumigatus hyphae assessed as hyphal damage at 0.1 ug/ml after 6 hrs by XTT assay; type: functional
Summary of the method: (§4)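 A. fumigatus AF 4215 hyphae grown 16 h at 37°C in yeast nitrogen base with 2% glucose, then medium changed to RPMI 1640 + 10% heat-inactivated FCS. PMA-induced THP-1 cells added at E:T 10:1, VRC at 0.1 μg/ml, or both, 6 h at 37°C, 5% CO2. THP-1 lysed with water. XTT 0.25 mg/ml plus coenzyme Q0 40 μg/ml, 1 h. OD 450/690 nm; damage = (1 − X/C)×100 against hyphae-only wells; duplicates.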

Aspergillus fumigatus [12] = experiment: Antifungal activity against Aspergillus fumigatus hyphae incubated with THP1 cells assessed as hyphal damage at 0.1 ug/ml after 6 hrs by XTT assay; type: functional, THP-1; summary of the method: as §4
THP-1 [13] = experiment: Effect on CCL2 gene expression in THP1 cells treated with Aspergillus fumigatus hyphae after 6 hrs by cDNA array hybridization relative to control; type: functional, Homo sapiens; summary of the method: as §1
THP-1 [14] = experiment: Effect on CCL3 gene expression in THP1 cells treated with Aspergillus fumigatus hyphae after 6 hrs by cDNA array hybridization relative to control; type: functional, Homo sapiens; summary of the method: as §1
THP-1 [15] = experiment: Effect on CCL4 gene expression in THP1 cells treated with Aspergillus fumigatus hyphae after 6 hrs by cDNA array hybridization relative to control; type: functional, Homo sapiens; summary of the method: as §1
THP-1 [16] = experiment: Effect on CCL5 gene expression in THP1 cells treated with Aspergillus fumigatus hyphae after 6 hrs by cDNA array hybridization relative to control; type: functional, Homo sapiens; summary of the method: as §1
THP-1 [17] = experiment: Effect on CCL7 gene expression in THP1 cells treated with Aspergillus fumigatus hyphae after 6 hrs by cDNA array hybridization relative to control; type: functional, Homo sapiens; summary of the method: as §1
THP-1 [18] = experiment: Effect on CCL11 gene expression in THP1 cells treated with Aspergillus fumigatus hyphae after 6 hrs by cDNA array hybridization relative to control; type: functional, Homo sapiens; summary of the method: as §1
THP-1 [19] = experiment: Effect on CCL15 gene expression in THP1 cells treated with Aspergillus fumigatus hyphae after 6 hrs by cDNA array hybridization relative to control; type: functional, Homo sapiens; summary of the method: as §1
THP-1 [20] = experiment: Effect on CCL20 gene expression in THP1 cells treated with Aspergillus fumigatus hyphae after 6 hrs by cDNA array hybridization relative to control; type: functional, Homo sapiens; summary of the method: as §1
THP-1 [21] = experiment: Effect on CCL21 gene expression in THP1 cells treated with Aspergillus fumigatus hyphae after 6 hrs by cDNA array hybridization relative to control; type: functional, Homo sapiens; summary of the method: as §1
THP-1 [22] = experiment: Effect on CXCL6 gene expression in THP1 cells treated with Aspergillus fumigatus hyphae after 6 hrs by cDNA array hybridization relative to control; type: functional, Homo sapiens; summary of the method: as §1
THP-1 [23] = experiment: Effect on CXCL13 gene expression in THP1 cells treated with Aspergillus fumigatus hyphae after 6 hrs by cDNA array hybridization relative to control; type: functional, Homo sapiens; summary of the method: as §1
THP-1 [24] = experiment: Effect on IL11 gene expression in THP1 cells treated with Aspergillus fumigatus hyphae after 6 hrs by cDNA array hybridization; type: functional, Homo sapiens; summary of the method: as §1
THP-1 [25] = experiment: Effect on TGFB1 gene expression in THP1 cells treated with Aspergillus fumigatus hyphae after 6 hrs by cDNA array hybridization; type: functional, Homo sapiens; summary of the method: as §1
THP-1 [26] = experiment: Effect on IL12A gene expression in THP1 cells treated with Aspergillus fumigatus hyphae after 6 hrs by cDNA array hybridization; type: functional, Homo sapiens; summary of the method: as §1
THP-1 [27] = experiment: Effect on IL12B gene expression in THP1 cells treated with Aspergillus fumigatus hyphae after 6 hrs by cDNA array hybridization; type: functional, Homo sapiens; summary of the method: as §1
THP-1 [28] = experiment: Effect on IL16 gene expression in THP1 cells treated with Aspergillus fumigatus hyphae after 6 hrs by cDNA array hybridization; type: functional, Homo sapiens; summary of the method: as §1
THP-1 [29] = experiment: Effect on IFN-gamma gene expression in THP1 cells treated with Aspergillus fumigatus hyphae after 6 hrs by cDNA array hybridization; type: functional, Homo sapiens; summary of the method: as §1
CCL16 (Homo sapiens) = experiment: Effect on CCL16 gene expression in THP1 cells treated with Aspergillus fumigatus hyphae after 6 hrs by cDNA array hybridization relative to control

With C[C@@H](c1ncncc1F)[C@](O)(Cn1cncn1)c1ccc(F)cc1F [VORICONAZOLE] as the compound, how does the Fold change (THP-1 [1]) read?
Its Fold change is 6.3.

And the Fold change (THP-1 [2])?
Its Fold change is 3.1.

What about the Fold change (THP-1 [3]) of the same compound?
Its Fold change is 2.6.

What about the Fold change (THP-1 [4]) of the same compound?
The Fold change was -3.

What about the Fold change (THP-1 [5]) of the same compound?
The Fold change was 4.

What about the Activity (THP-1 [6]) of the same compound?
Its Activity is “Active”.

And the Activity (THP-1 [7])?
Its Activity is “Active”.

What about the Activity (THP-1 [8]) of the same compound?
The Activity was “Active”.

And the Activity (THP-1 [9])?
Its Activity is “Active”.

And the Activity (THP-1 [10])?
Its Activity is “Active”.

And the Activity (Aspergillus fumigatus [11])?
Its Activity is 26.77%.

What about the Activity (Aspergillus fumigatus [12]) of the same compound?
The Activity was 42.11%.

What about the Fold change (THP-1 [13]) of the same compound?
Its Fold change is -2.4.

What about the Fold change (THP-1 [14]) of the same compound?
The Fold change was 19.3.

And the Fold change (THP-1 [15])?
Its Fold change is 5.2.

And the Fold change (THP-1 [16])?
The Fold change was 17.7.

What about the Fold change (THP-1 [17]) of the same compound?
Its Fold change is 11.3.

And the Fold change (THP-1 [18])?
Its Fold change is 2.5.

What about the Fold change (THP-1 [19]) of the same compound?
Its Fold change is 10.1.

And the Fold change (THP-1 [20])?
Its Fold change is -2.5.

What about the Fold change (THP-1 [21]) of the same compound?
The Fold change was -2.6.

And the Fold change (THP-1 [22])?
Its Fold change is 3.5.

And the Fold change (THP-1 [23])?
The Fold change was 7.

What about the Fold change (THP-1 [24]) of the same compound?
The Fold change was 6.4.

And the Fold change (THP-1 [25])?
The Fold change was 5.9.

And the Fold change (THP-1 [26])?
Its Fold change is -3.3.

And the Fold change (THP-1 [27])?
The Fold change was -6.

And the Fold change (THP-1 [28])?
The Fold change was -7.7.

And the Fold change (THP-1 [29])?
The Fold change was 3.3.

What about the Fold change (CCL16 (Homo sapiens)) of the same compound?
The Fold change was 0.04.
